In ChEMBL document CHEMBL1138799, “4-benzyl- and 4-benzoyl-3-dimethylaminopyridin-2(1H)-ones, a new family of potent anti-HIV agents: optimization and in vitro evaluation against clinically important HIV mutant strains” (J Med Chem, 2004):

Experiments:
[1] = tested on: Human immunodeficiency virus 1; test: Inhibitory activity against HIV-1 mutant strain 103N; format: functional, organism-based
Outline: (§1)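 Mutant HIV-1 made by recombining mutant PR-RT sequence into a PR-RT-deleted HXB2 proviral clone. Serial compound concentrations plated, then virus (200 CCID50/well) and MT4 cells (30 000 cells/well; RPMI 1640, 10% FCS) added; 5 days at 37 °C, 5% CO2; viability read by MTT. EC50 = concentration giving 50% infection versus drug-free control; mock-infected cultures run in parallel for toxicity.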

[2] = tested on: Human immunodeficiency virus 1; test: Inhibitory activity against HIV-1 mutant strain 101E; format: functional, organism-based; outline: as §1
[3] = tested on: Human immunodeficiency virus 1; test: Inhibitory activity against HIV-1 mutant strain 181C; format: functional, organism-based; outline: as §1
[4] = tested on: Human immunodeficiency virus 1; test: Inhibitory activity against HIV-1 mutant strain 227C; format: functional, organism-based; outline: as §1
[5] = tested on: Human immunodeficiency virus 1; test: Inhibitory activity against HIV-1 mutant strain 188L; format: functional, organism-based; outline: as §1
[6] = tested on: Human immunodeficiency virus 1; test: Inhibitory activity against HIV-1 mutant strain 106A; format: functional, organism-based; outline: as §1
[7] = tested on: Human immunodeficiency virus 1; test: Inhibitory activity against HIV-1 mutant strain 138K; format: functional, organism-based; outline: as §1
[8] = tested on: Human immunodeficiency virus 1; test: Inhibitory activity against HIV-1 double mutants strain 103N and 181C; format: functional, organism-based; outline: as §1
[9] = tested on: Human immunodeficiency virus 1; test: Inhibitory activity against wild type HIV-1 LAI cell line; format: functional, organism-based; details: Human immunodeficiency virus 1, LAI
Outline: (§2)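 MT4 human T-lymphoblastoid cells were grown in RPMI 1640 with 10% fetal calf serum and antibiotics at 37 °C and 5% CO2. A compound concentration series was combined with HIV-1 LAI at 200 CCID50/well and 30 000 cells/well. Mock-infected cultures with the same concentrations were run in parallel to measure cytotoxicity. After 5 days, cell viability was read by MTT colorimetry. EC50 is the concentration giving 50% infection versus the drug-free control.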

[10] = tested on: Human immunodeficiency virus 1; test: Inhibitory activity against HIV-1 double mutants strain 100I and 103N; format: functional, organism-based; outline: as §1
[11] = tested on: Human immunodeficiency virus 1; test: Selectivity index of cytotoxic activity (CC50) to inhibitory activity (IC50) relative to LAI cell line; format: functional; outline: as §2
[12] = tested on: Human immunodeficiency virus 1; test: Inhibitory activity against HIV-1 double mutants strain 101E and 103N; format: functional, organism-based; outline: as §1
[13] = tested on: Human immunodeficiency virus 1; test: Inhibitory activity against HIV-1 double mutants strain 227L and 106A; format: functional, organism-based; outline: as §1
[14] = tested on: Human immunodeficiency virus 1; test: Inhibitory activity against HIV-1 mutant strain 179E; format: functional, organism-based; outline: as §1
[15] = tested on: Human immunodeficiency virus 1; test: Inhibitory activity against HIV-1 mutant strain 190A; format: functional, organism-based; outline: as §1
[16] = tested on: Human immunodeficiency virus 1; test: Inhibitory activity against HIV-1 mutant strain 190S; format: functional, organism-based; outline: as §1
[17] = tested on: Human immunodeficiency virus 1; test: Inhibitory activity against HIV-1 mutant strain 100I; format: functional, organism-based; outline: as §1

| Compound | IC50 [1] | IC50 [2] | IC50 [3] | IC50 [4] | IC50 [5] | IC50 [6] | IC50 [7] | IC50 [8] | IC50 [9] | IC50 [10] | Selectivity index [11] | IC50 [12] | IC50 [13] | IC50 [14] | IC50 [15] | IC50 [16] | IC50 [17] |
| --- | --- | --- | --- | --- | --- | --- | --- | --- | --- | --- | --- | --- | --- | --- | --- | --- | --- |
| CCc1c(C)[nH]c(=O)c(N(C)C)c1C(=O)c1cc(C)cc(C)c1 | 10 nM | 8 nM | 60 nM | 630 nM | 150 nM | 6 nM | 5 nM | 150 nM | 4 nM | 40 nM | 2510 | 10 nM | 390 nM | 2 nM | 10 nM | 4 nM | 6 nM |
| CCc1c(C)nc(O)c(N(C)C)c1C(=O)c1cccc(/C=C/C#N)c1 | 2 nM | 8 nM | 10 nM | 790 nM | 150 nM | 2 nM | 5 nM | 40 nM | 1 nM | 20 nM | 10000 | 10 nM | 1000 nM | 1 nM | 6 nM | 6 nM | 6 nM |
| O=C1Nc2ccc(Cl)cc2[C@@](C#CC2CC2)(C(F)(F)F)O1 [EFAVIRENZ] | 40 nM | 6 nM | 2 nM | 150 nM | 150 nM | 40 nM | 2 nM | 40 nM |  | 10000 nM |  | 150 nM | 20 nM | 5 nM | 10 nM | 250 nM | 40 nM |
| CCc1c(C)nc(O)c(N(C)C)c1Cc1cccc(/C=C/C#N)c1 | 2 nM | 6 nM | 10 nM | 390 nM | 150 nM | 2 nM | 3 nM | 30 nM | 0.4 nM | 30 nM | 25100 | 20 nM | 3160 nM | 1 nM | 8 nM | 40 nM | 10 nM |
| CCOCn1c(Cc2ccccc2)c(C(C)C)c(=O)[nH]c1=O [EMIVIRINE] | 790 nM | 120 nM | 1990 nM | 79400 nM | 39800 nM | 1990 nM | 70 nM | 100000 nM | 8 nM | 25100 nM | 1260 | 7940 nM | 100000 nM | 30 nM | 1580 nM | 7940 nM | 40 nM |
| CCc1c(C)[nH]c(=O)c(N(C)C)c1Cc1cc(C)cc(C)c1 | 30 nM | 10 nM | 100 nM |  | 250 nM | 40 nM |  | 790 nM | 8 nM |  | 12600 |  |  |  | 60 nM |  | 50 nM |
| CCc1c(C)nc(O)c(N(C)C)c1C(=O)c1cccc(/C(C)=C/C#N)c1 | 3 nM | 8 nM | 60 nM | 1250 nM | 390 nM | 3 nM | 4 nM | 200 nM | 1 nM | 40 nM | 63100 | 20 nM | 1250 nM | 2 nM | 6 nM | 10 nM | 10 nM |
